Measured values taken from ChEMBL document CHEMBL1123406, “Synthesis and evaluation of 2,3-dihydrobenzofuran analogues of the hallucinogen 1-(2,5-dimethoxy-4-methylphenyl)-2-aminopropane: drug discrimination studies in rats” (1986).
Calls of active or inactive are those of the source. The calls are words filed in the database; no cut-off is given here.

What was measured:
Rattus norvegicus [1] = assay: Number of rats responding on LSD lever/number of rats treated at dose 4.0 mg/kg; 8/8; type: functional, organism-based; set-up: dose 4 mg/kg
Procedure, shortened: (§1)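 Male Sprague–Dawley rats (200-240 g, housed singly) trained in a two-lever operant task to discriminate ip saline from LSD tartrate 0.08 mg/kg. Reinforcement was 45 mg food pellets on an FR50 schedule, with 15-min daily training sessions. Test drugs were given 30 min before testing. A test ended at 50 responses on either lever or at 5 min; rats not completing 50 presses were scored disrupted and excluded.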

Rattus norvegicus [2] = assay: Number of rats responding on LSD lever/number of rats treated at dose 0.5 mg/kg; 1/8; type: functional, organism-based; set-up: dose 0.5 mg/kg; procedure, shortened: as §1
Rattus norvegicus [3] = assay: Number of rats responding on LSD lever/number of rats treated at dose 1.0 mg/kg; 4/8; type: functional, organism-based; set-up: dose 1 mg/kg; procedure, shortened: as §1
Rattus norvegicus [4] = assay: Number of rats responding on LSD lever/number of rats treated at dose 2.0 mg/kg; 6/8; type: functional, organism-based; set-up: dose 2 mg/kg; procedure, shortened: as §1
Rattus norvegicus [5] = assay: Number of rats responding on LSD lever/number of rats treated at dose 3.0 mg/kg; 8/10; type: functional, organism-based; set-up: dose 3 mg/kg; procedure, shortened: as §1
Rattus norvegicus [6] = organism: Rattus norvegicus; assay: Compound was evaluated for the drug discrimination assay and the ED50 (potency) was determined; type: functional; procedure, shortened: as §1
Rattus norvegicus [7] = assay: Percentage responding on LSD lever at dose 0.5 mg/kg; type: functional; procedure, shortened: as §1
Rattus norvegicus [8] = assay: Percentage responding on LSD lever at dose 1.0 mg/kg; type: functional; procedure, shortened: as §1
Rattus norvegicus [9] = assay: Percentage responding on LSD lever at dose 2.0 mg/kg; type: functional; procedure, shortened: as §1
Rattus norvegicus [10] = assay: Percentage responding on LSD lever at dose 3.0 mg/kg; type: functional; procedure, shortened: as §1
Rattus norvegicus [11] = assay: Percentage responding on LSD lever at dose 4.0 mg/kg; type: functional; procedure, shortened: as §1
Rattus norvegicus [12] = assay: Number of rats responding on LSD lever/number of rats treated at dose 4.0 mg/kg; 5/8; type: functional, organism-based; set-up: dose 4 mg/kg; procedure, shortened: as §1
Rattus norvegicus [13] = assay: Number of rats responding on LSD lever/number of rats treated at dose 8.0 mg/kg; 6/8; type: functional, organism-based; set-up: dose 8 mg/kg; procedure, shortened: as §1
Rattus norvegicus [14] = assay: Number of rats responding on LSD lever/number of rats treated at dose 10.0 mg/kg; 10/12; type: functional, organism-based; set-up: dose 10 mg/kg; procedure, shortened: as §1
Rattus norvegicus [15] = assay: Number of rats responding on LSD lever/number of rats treated at dose 0.25 mg/kg; 1/8; type: functional, organism-based; set-up: dose 0.25 mg/kg; procedure, shortened: as §1
Rattus norvegicus [16] = assay: Number of rats responding on LSD lever/number of rats treated at dose 1.0 mg/kg; 1/8; type: functional, organism-based; set-up: dose 1 mg/kg; procedure, shortened: as §1
Rattus norvegicus [17] = assay: Percentage responding on LSD lever at dose 0.25 mg/kg; type: functional; procedure, shortened: as §1
Rattus norvegicus [18] = assay: Percentage responding on LSD lever at dose 10.0 mg/kg; type: functional; procedure, shortened: as §1
Rattus norvegicus [19] = assay: Percentage responding on LSD lever at dose 8.0 mg/kg; type: functional; procedure, shortened: as §1
Rattus norvegicus [20] = assay: Percentage responding on LSD lever at dose 16.0 mg/kg; type: functional; procedure, shortened: as §1

Row | SMILES | Activity (Rattus norvegicus [1]) | Activity (Rattus norvegicus [2]) | Activity (Rattus norvegicus [3]) | Activity (Rattus norvegicus [4]) | Activity (Rattus norvegicus [5]) | ED50 (Rattus norvegicus [6]) [mg/kg] | Responding (Rattus norvegicus [7]) [%] | Responding (Rattus norvegicus [8]) [%] | Responding (Rattus norvegicus [9]) [%] | Responding (Rattus norvegicus [10]) [%] | Responding (Rattus norvegicus [11]) [%] | Activity (Rattus norvegicus [12]) | Activity (Rattus norvegicus [13]) | Activity (Rattus norvegicus [14]) | Activity (Rattus norvegicus [15]) | Activity (Rattus norvegicus [16]) | Responding (Rattus norvegicus [17]) [%] | Responding (Rattus norvegicus [18]) [%] | Responding (Rattus norvegicus [19]) [%] | Responding (Rattus norvegicus [20]) [%]
1 | COc1cc2c(cc1CC(C)N)OCO2 (stereo not drawn) | Active | inactive | Weak activity | Weak activity | Active | 1.71 | 13 | 50 | 75 | 80 | 100 |  |  |  |  |  |  |  |  | 
2 | COc1cc2c(cc1CC(C)N)OCC2 (stereo not drawn) |  |  |  |  |  | 2.12 |  | 13 |  |  | 63 | Weak activity | Weak activity | Active | inactive | inactive | 13 | 83 | 75 | 
3 | COc1cc2c(cc1CC(C)N)OC(C)C2 (stereo not drawn) |  |  |  |  |  | 5.5 | 0 |  | 0 |  | 38 |  |  |  |  |  |  |  | 63 | 88
